Source: ChEMBL document CHEMBL1255259, “Phosphorothioate-modified oligodeoxynucleotides inhibit human cytomegalovirus replication by blocking virus entry” (Antimicrob Agents Chemother, 2008)
Activity calls are given as the source filed them. The rule behind the calls is not given here.

Key:
[1] = test system: Human betaherpesvirus 5; test: Antimicrobial activity against Human cytomegalovirus AD169 infected in compound pretreated HELF assessed as inhibition of viral replication measured after 6 days post-infection; type: functional, organism-based; conditions: Human betaherpesvirus 5, AD169, HELF
How it was run: (§1)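 HELF pretreated with ODN 1 h before infection with HCMV AD169 (MOI 1); ODN kept in medium after 2 h adsorption at 37°C. At 6 days p.i., cells plus supernatants sonicated and titrated by plaque assay on HELF; plaques counted microscopically, expressed as PFU/ml (log10) or % of control. IC50/IC90 by linear regression; duplicate wells, three independent experiments, means ± SD.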

[2] = test system: Human alphaherpesvirus 1; test: Antimicrobial activity against Human herpesvirus 1 infected in compound pretreated HELF assessed as inhibition of viral replication at 1 uM; type: functional, organism-based
How it was run: (§2)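 HELF pretreated with ODN (0.1 or 1 μM) 1 h before infection with a clinical HSV-1 isolate at MOI 0.1; ODN kept in medium after 2 h adsorption. Harvest at 48 h p.i., sonication, plaque titration on Vero cells. Means ± SD of three independent experiments.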

[3] = test system: Human betaherpesvirus 5; test: Antimicrobial activity against 0.1 uM compound pretreated Human cytomegalovirus AD169 infected in HELF assessed as reduction in viral titer 37 degC; type: functional, organism-based
How it was run: (§3)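 HCMV AD169 (10^4 PFU) incubated with ODN at 0.1 μM at 4 or 37°C for various times; samples then diluted to bring ODN below an antivirally active level; residual infectivity titrated by plaque assay on HELF. Means ± SD of three independent experiments.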

[4] = test system: Human betaherpesvirus 5; test: Antimicrobial activity against 0.1 uM compound pretreated Human cytomegalovirus AD169 infected in HELF assessed as reduction in viral titer at 4 degC; type: functional, organism-based; how it was run: as §3
[5] = test system: Human betaherpesvirus 5; test: Antimicrobial activity against Human cytomegalovirus AD169 infected in 0.1 uM compound pretreated HELF assessed as inhibition of viral replication measured after 6 days post-infection; type: functional, organism-based; how it was run: as §1
[6] = test system: Human betaherpesvirus 5; test: Antimicrobial activity against Human cytomegalovirus AD169 infected in HELF assessed as inhibition of viral replication at 1 uM measured after 6 days post-infection; type: functional, organism-based
[7] = test system: Human betaherpesvirus 5; test: Antimicrobial activity against Human cytomegalovirus AD169 infected in HELF assessed as inhibition of viral replication at 0.1 uM measured after 6 days post-infection; type: functional, organism-based
[8] = test system: Human alphaherpesvirus 1; test: Antimicrobial activity against Human herpesvirus 1 infected in compound pretreated HELF assessed as inhibition of viral replication at 0.1 uM; type: functional, organism-based; how it was run: as §2
[9] = Cytotoxicity against HELF assessed as cell viability by MTT assay after 6 days at <=10 uM; type: cell-based; conditions: human, 144 h
How it was run: (§4)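 HELF exposed to rising ODN concentrations (up to 10 μM) for 6 days; viable cells measured by MTT. CC50 taken as concentration that cuts viability to 50%.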

[10] = Cytotoxicity against HELF assessed as cell viability after 6 days by MTT assay; type: cell-based; conditions: human, HELF cells; how it was run: as §4
[11] = test system: Human betaherpesvirus 5; test: Antimicrobial activity against Human cytomegalovirus AD169 infected in 1 uM compound pretreated HELF assessed as inhibition of viral replication measured after 6 days post-infection; type: functional, organism-based; how it was run: as §1

SMILES: Cc1cn([C@H]2C[C@H](OP(O)(O)=S)[C@@H](COP(O)(=S)O[C@H]3C[C@H](n4cc(C)c(=O)[nH]c4=O)O[C@@H]3COP(O)(=S)O[C@H]3[C@@H](O)[C@H](n4cnc5c(=O)[nH]c(N)nc54)O[C@@H]3COP(O)(=S)O[C@H]3[C@@H](O)[C@H](n4ccc(N)nc4=O)O[C@@H]3COP(O)(=S)O[C@H]3C[C@H](n4cc(C)c(=O)[nH]c4=O)O[C@@H]3COP(O)(=S)O[C@H]3[C@@H](O)[C@H](n4cnc5c(=O)[nH]c(N)nc54)O[C@@H]3COP(O)(=S)O[C@H]3C[C@H](n4cc(C)c(=O)[nH]c4=O)O[C@@H]3COP(O)(=S)O[C@H]3C[C@H](n4cc(C)c(=O)[nH]c4=O)O[C@@H]3COP(O)(=S)O[C@H]3C[C@H](n4cc(C)c(=O)[nH]c4=O)O[C@@H]3COP(O)(=S)O[C@H]3C[C@H](n4cc(C)c(=O)[nH]c4=O)O[C@@H]3COP(O)(=S)O[C@H]3[C@@H](O)[C@H](n4cnc5c(=O)[nH]c(N)nc54)O[C@@H]3COP(O)(=S)O[C@H]3[C@@H](O)[C@H](n4ccc(N)nc4=O)O[C@@H]3COP(O)(=S)O[C@H]3C[C@H](n4cc(C)c(=O)[nH]c4=O)O[C@@H]3COP(O)(=S)O[C@H]3[C@@H](O)[C@H](n4cnc5c(=O)[nH]c(N)nc54)O[C@@H]3COP(O)(=S)O[C@H]3[C@@H](O)[C@H](n4ccc(N)nc4=O)O[C@@H]3COP(O)(=S)O[C@H]3C[C@H](n4cc(C)c(=O)[nH]c4=O)O[C@@H]3COP(O)(=S)O[C@H]3C[C@H](n4cc(C)c(=O)[nH]c4=O)O[C@@H]3COP(O)(=S)O[C@H]3C[C@H](n4cc(C)c(=O)[nH]c4=O)O[C@@H]3COP(O)(=S)O[C@H]3[C@@H](O)[C@H](n4cnc5c(=O)[nH]c(N)nc54)O[C@@H]3COP(O)(=S)O[C@H]3[C@@H](O)[C@H](n4ccc(N)nc4=O)O[C@@H]3COP(O)(=S)O[C@H]3C[C@H](n4cc(C)c(=O)[nH]c4=O)O[C@@H]3COP(O)(=S)O[C@H]3[C@@H](O)[C@H](n4cnc5c(=O)[nH]c(N)nc54)O[C@@H]3COP(O)(=S)O[C@H]3[C@@H](O)[C@H](n4ccc(N)nc4=O)O[C@@H]3COP(O)(=S)O[C@H]3C[C@H](n4cc(C)c(=O)[nH]c4=O)O[C@@H]3CO)O2)c(=O)[nH]c1=O (stereo partly specified)
- IC50 [1]: 50 nM
- IC90 [1]: 800 nM
- inhibition [2]: inactive
- inhibition [3]: inactive
- inhibition [4]: inactive
- inhibition [5]: Active
- inhibition [6]: inactive
- inhibition [7]: inactive
- inhibition [8]: inactive
- Activity [9]: Non-toxic
- CC50 at 144 h [10]: > 10000 nM
- inhibition [11]: Active

SMILES: Cc1cn([C@H]2C[C@H](OP(O)(O)=S)[C@@H](COP(O)(=S)O[C@H]3C[C@H](n4cc(C)c(=O)[nH]c4=O)O[C@@H]3COP(O)(=S)O[C@H]3[C@@H](O)[C@H](n4cnc5c(=O)[nH]c(N)nc54)O[C@@H]3COP(O)(=S)O[C@H]3[C@@H](O)[C@H](n4ccc(N)nc4=O)O[C@@H]3COP(O)(=S)O[C@H]3[C@@H](O)[C@H](n4cnc5c(N)ncnc54)O[C@@H]3COP(O)(=S)O[C@H]3[C@@H](O)[C@H](n4cnc5c(=O)[nH]c(N)nc54)O[C@@H]3COP(O)(=S)O[C@H]3C[C@H](n4cc(C)c(=O)[nH]c4=O)O[C@@H]3COP(O)(=S)O[C@H]3[C@@H](O)[C@H](n4ccc(N)nc4=O)O[C@@H]3COP(O)(=S)O[C@H]3[C@@H](O)[C@H](n4ccc(N)nc4=O)O[C@@H]3COP(O)(=S)O[C@H]3C[C@H](n4cc(C)c(=O)[nH]c4=O)O[C@@H]3COP(O)(=S)O[C@H]3C[C@H](n4cc(C)c(=O)[nH]c4=O)O[C@@H]3COP(O)(=S)O[C@H]3[C@@H](O)[C@H](n4cnc5c(=O)[nH]c(N)nc54)O[C@@H]3COP(O)(=S)O[C@H]3[C@@H](O)[C@H](n4ccc(N)nc4=O)O[C@@H]3COP(O)(=S)O[C@H]3[C@@H](O)[C@H](n4cnc5c(N)ncnc54)O[C@@H]3COP(O)(=S)O[C@H]3[C@@H](O)[C@H](n4cnc5c(=O)[nH]c(N)nc54)O[C@@H]3COP(O)(=S)O[C@H]3C[C@H](n4cc(C)c(=O)[nH]c4=O)O[C@@H]3COP(O)(=S)O[C@H]3[C@@H](O)[C@H](n4cnc5c(N)ncnc54)O[C@@H]3COP(O)(=S)O[C@H]3[C@@H](O)[C@H](n4ccc(N)nc4=O)O[C@@H]3COP(O)(=S)O[C@H]3[C@@H](O)[C@H](n4ccc(N)nc4=O)O[C@@H]3COP(O)(=S)O[C@H]3C[C@H](n4cc(C)c(=O)[nH]c4=O)O[C@@H]3CO)O2)c(=O)[nH]c1=O (stereo partly specified)
- IC50 [1]: 40 nM
- IC90 [1]: 900 nM
- inhibition [2]: inactive
- inhibition [3]: inactive
- inhibition [4]: inactive
- inhibition [5]: Active
- inhibition [6]: inactive
- inhibition [7]: inactive
- inhibition [8]: inactive
- Activity [9]: Non-toxic
- CC50 at 144 h [10]: > 10000 nM
- inhibition [11]: Active

SMILES: Cc1cn([C@H]2C[C@H](OP(O)(=S)OC[C@H]3O[C@@H](n4ccc(N)nc4=O)[C@H](O)[C@@H]3OP(O)(=S)OC[C@H]3O[C@@H](n4cnc5c(=O)[nH]c(N)nc54)[C@H](O)[C@@H]3OP(O)(=S)OC[C@H]3O[C@@H](n4cc(C)c(=O)[nH]c4=O)C[C@@H]3OP(O)(=S)OC[C@H]3O[C@@H](n4ccc(N)nc4=O)[C@H](O)[C@@H]3OP(O)(=S)OC[C@H]3O[C@@H](n4cnc5c(=O)[nH]c(N)nc54)[C@H](O)[C@@H]3OP(O)(=S)OC[C@H]3O[C@@H](n4cc(C)c(=O)[nH]c4=O)C[C@@H]3OP(O)(=S)OC[C@H]3O[C@@H](n4cc(C)c(=O)[nH]c4=O)C[C@@H]3OP(O)(=S)OC[C@H]3O[C@@H](n4cc(C)c(=O)[nH]c4=O)C[C@@H]3OP(O)(=S)OC[C@H]3O[C@@H](n4cc(C)c(=O)[nH]c4=O)C[C@@H]3OP(O)(=S)OC[C@H]3O[C@@H](n4cnc5c(=O)[nH]c(N)nc54)[C@H](O)[C@@H]3OP(O)(=S)OC[C@H]3O[C@@H](n4cc(C)c(=O)[nH]c4=O)C[C@@H]3OP(O)(=S)OC[C@H]3O[C@@H](n4ccc(N)nc4=O)[C@H](O)[C@@H]3OP(O)(=S)OC[C@H]3O[C@@H](n4cnc5c(=O)[nH]c(N)nc54)[C@H](O)[C@@H]3OP(O)(=S)OC[C@H]3O[C@@H](n4cc(C)c(=O)[nH]c4=O)C[C@@H]3OP(O)(=S)OC[C@H]3O[C@@H](n4cc(C)c(=O)[nH]c4=O)C[C@@H]3OP(O)(=S)OC[C@H]3O[C@@H](n4cc(C)c(=O)[nH]c4=O)C[C@@H]3OP(O)(=S)OC[C@H]3O[C@@H](n4cc(C)c(=O)[nH]c4=O)C[C@@H]3OP(O)(=S)OC[C@H]3O[C@@H](n4cc(C)c(=O)[nH]c4=O)C[C@@H]3OP(O)(=S)OC[C@H]3O[C@@H](n4cc(C)c(=O)[nH]c4=O)C[C@@H]3OP(O)(=S)OC[C@H]3O[C@@H](n4cc(C)c(=O)[nH]c4=O)C[C@@H]3OP(O)(=S)OC[C@H]3O[C@@H](n4ccc(N)nc4=O)[C@H](O)[C@@H]3OP(O)(=S)OC[C@H]3O[C@@H](n4cnc5c(=O)[nH]c(N)nc54)[C@H](O)[C@@H]3OP(O)(=S)OC[C@H]3O[C@@H](n4cnc5c(N)ncnc54)[C@H](O)[C@@H]3OP(O)(O)=S)[C@@H](CO)O2)c(=O)[nH]c1=O (stereo partly specified)
- IC50 [1]: 20 nM
- IC90 [1]: 100 nM
- inhibition [2]: inactive
- inhibition [3]: inactive
- inhibition [4]: inactive
- inhibition [5]: Active
- inhibition [6]: inactive
- inhibition [7]: inactive
- inhibition [8]: inactive
- Activity [9]: Non-toxic
- CC50 at 144 h [10]: > 10000 nM
- inhibition [11]: Active
